# High-throughput results from PubChem.
# Many of the other results were omitted from the sample, so hits are more common in it than they were.
# UPR XBP1 act – adaptive UPR (XBP1) activation. CHO-XBP1 luciferase reporter, IRE1-XBP1 UPR activation, luminescence; percent of tunicamycin response, DMSO as zero. activation, % at 20 µM. 330,000 compounds, 0.33% hits. AID 463104;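 active means versus positive control, 20 µM dose yields 30% or more activation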;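 further: 100% = tunicamycin at 10 µg/mL and 0% = DMSO only wells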
#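 Material: CHO-XBP1 cells stably carrying IRE1-XBP1-driven luciferase reporter / Amount: 1000 cells per well / Compound: 20 µM, 1% DMSO / Times: 6 h treatment, 37 °C / Detection: luciferase luminescence / Measure: % activation of reporter signal versus tunicamycin and DMSO controls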
# Bfl-1 A1 inh – inhibitors of the anti-apoptotic protein A1, read as caspase activation; MEF A1-2A-BIM cells, Caspase-Glo 3/7 luminescence, 3 h; percent of clofoctol response, vehicle zero; caspase activation, % (concentration not given with the values); 330,000 compounds, 0.066% hits;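 active means over half of replicate activation scores above 10%, or exactly half above 10 with the replicate mean above 10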
# UPR CHOP act – activators of apoptotic arm of unfolded protein response (CHOP) | CHO-CHOP luciferase reporter, UPR activation, luminescence; percent of tunicamycin response over DMSO baseline | activation, % at 10 µM | 330,000 compounds, 0.34% hits;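 active means at 10 µM dose, activation of 40% or more, normalized to positive control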;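 further: 100% = tunicamycin at 10 µg/mL and 0% = DMSO alone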
#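 System: CHO-CHOP luciferase reporter cell line; amount: 500 cells/well; buffer or medium: F12 medium containing 10% fetal bovine serum; incubation: 6 h compound exposure at 37 °C after overnight seeding; measured by: luciferase luminescence after 10 min with Steady-Glo reagent; evaluation: % reporter activation, DMSO baseline versus tunicamycin full activation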
# CHOP inh – blocks CHOP induction under ER stress | CHO-K1 CHOP-promoter luciferase, tunicamycin-induced, 15-18 h | inhibition, % at 10 µM | 220,000 compounds, 3.8% hits | AID 2732;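 active means compounds that reduced the stress-induced luciferase reporter signal by more than about 70% of percent inhibition, limit read from the data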;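 further: 0% = tunicamycin plus vehicle and 100% = wells without tunicamycin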
# The depositor's hits bear a star; . = not tested or not shown.
SMILES,UPR XBP1 act,Bfl-1 A1 inh,UPR CHOP act,CHOP inh
CC1CCc2ccc(F)cc2N1S(=O)(=O)c1cccs1 (stereo not drawn),0,0,-1,83*
COC(=O)c1ccc2c(=O)n(Cc3ccco3)c(SCC(=O)Nc3ccccc3Cl)nc2c1,12,-1,8,-6
COc1ccc(CN2CCCC(C(=O)N3CCCCC3)C2)cc1OC (stereo not drawn),-2,1,4,.
CCCCCCn1nc(C(=O)N(CCCC)c2c(N)n(CCC)c(=O)[nH]c2=O)c2ccccc2c1=O,-5,-1,-2,.
COc1ccc(C(=O)OC(C(=O)c2ccccc2)c2ccccc2)cc1 (stereo not drawn),-2,1,-2,72*
O=C1CCCCC1C(Nc1ccc(Cl)cc1)c1ccccc1 (stereo not drawn),0,-1,1,94*
CCOC(=O)C1=C(C)NC(=S)NC1c1ccco1 (stereo not drawn),-1,0,1,4
O=C(CCNC(=O)c1ccco1)Nc1ccc(OC(F)F)cc1,-2,0,-1,.
CC(C)NC(=O)NC(=O)COC(=O)c1ccc(S(=O)(=O)Nc2ccccc2)cc1,-1,0,-1,34
O=S(=O)(Nc1nc2ccccc2nc1Nc1ccc(N2CCOCC2)cc1)c1cc(Cl)ccc1Cl,-3,0,1,74*
O=C(C1CC(=O)N(c2ccccc2)C1)N1CCCCCC1 (stereo not drawn),-3,-1,4,.
CCOc1cc(CNCc2ccccc2)ccc1OCc1ccc(Cl)cc1,6,2,3,.
CCOC(=O)c1sc(NC(=O)c2ccc(S(=O)(=O)N3CCCCC3)cc2)nc1-c1ccccc1,-2,1,0,84*
COc1ccc(C(=O)NC(C)c2ccccc2)cc1Br (stereo not drawn),-5,0,-2,8
O=C(NCc1cccc(OC(F)(F)F)c1)c1cccc2c1C(=O)c1ccc(-c3ccc(F)cc3OCc3ccccc3)cc1S2(=O)=O,-2,1,1,.
Cc1ccc(/C=C/c2nc3ccccc3c(=O)[nH]2)cc1,-7,-8,-5,88*
O=C(CNC(=S)N(Cc1ccccc1)Cc1ccccc1F)NCc1ccc(Cl)cc1,.,.,.,78*
CCCCn1c(=N)n(CC(O)COc2ccccc2)c2ccccc21 (stereo not drawn),-2,1,2,-3
CC(Cc1ccccc1)C(=O)Nc1ccc(Br)cc1 (stereo not drawn),0,1,11,.
Cc1cccc(C)c1NC(=O)CSC(=O)c1sc2ccccc2c1Cl,3,0,0,24
O=S(=O)(NC1CCCC1)c1ccc(S(=O)(=O)N2CCc3ccccc32)cc1,-4,-1,3,86*
O=C(Nc1cccc(C(F)(F)F)c1)Nc1ccc(N2CCCC2)c(S(=O)(=O)Nc2ccccc2Cl)c1,6,-1,15,76*
Cc1ccc(S(=O)(=O)CCc2ccncc2)cc1,-8,1,-1,.
CCOC(=O)c1cc(-c2ccccc2)n(CC(=O)Nc2ccc(OC)c(OC)c2)c1C,2,-2,-1,100*
Nc1nonc1-n1nnc(C(=O)N/N=C/c2cccs2)c1-c1ccc2c(c1)OCO2,-3,0,-2,.
SMILES,UPR XBP1 act,Bfl-1 A1 inh,UPR CHOP act,CHOP inh
CN(c1ccc(OCC(=O)NC2CCC(O)CC2)cc1)S(=O)(=O)c1ccc(Cl)cc1 (stereo not drawn),-2,15*,1,.
S=C(N/N=C/c1cccc2ccccc12)Nc1cccc(Cl)c1,1,0,-1,-10
CC(C)OCc1c(C(=O)OC/C(O)=C(\C#N)c2nc3ccccc3[nH]2)oc2ccccc12,-4,0,0,38
N#CC1=C(N)c2ccccc2CC12CCCCC2,-2,0,-1,78*
CC(=O)Nc1ccc(CN2CCN(CCc3ccccc3)C(CCO)C2)cc1 (stereo not drawn),-1,1,1,-1
O=S(=O)(NCc1cc(-c2ccccc2Cl)no1)c1ccc(Cl)cc1,3,0,2,74*
CCOC(=O)c1cnc(SCC(=O)Nc2cc(OC)cc(OC)c2)nc1N,-4,-1,1,76*
CC[n+]1c(/C=C/c2c[nH]c3ccccc23)ccc2cc(C)ccc21,16,.,21,75*
COc1cc(NC(=O)CSc2nnc3ccccn23)cc(OC)c1,-3,1,2,.
CNC(=O)NC(=O)CN1C(=O)NC2(CCOc3ccccc32)C1=O (stereo not drawn),0,0,0,.
CCOC(=O)c1c(N)sc2c1CCC(CC)C2 (stereo not drawn),1,0,2,77*
O=C1CC(c2ccco2)Cc2nc(Nc3ccc(F)cc3)ncc21 (stereo not drawn),-3,0,1,49
CSc1ccccc1NC(=O)CSCc1ccccc1Br,-1,1,-3,72*
CCOC(=O)C1(S(=O)(=O)c2ccc(Cl)cc2)CCN(Cc2ccc(C)cc2)CC1,0,0,-1,74*
O=C(CCCOc1ccc(Cl)cc1Cl)N/N=C/c1ccccc1O,1,0,0,85*
O=C(O)c1ccc(S(=O)(=O)N(Cc2ccccc2)C2CCCCC2)cc1,-4,1,-2,.
O=C(N[C@@H](Cc1ccccc1)C(=O)CCl)OCc1ccccc1,-13,1,158*,-7
COc1ccc(OCCSc2ncc(CO)n2C)cc1,0,0,0,.
O=C(NC1CCS(=O)(=O)C1)c1ccc(N2CCCCC2)c([N+](=O)[O-])c1 (stereo not drawn),-2,1,1,.
Cc1cccc(N2CCN(C(=S)Nc3ccc4nc(N5CCN(C)CC5)cc(C)c4c3)CC2)c1C,.,.,.,105*
COc1cc2c(-c3ccccc3)c(C)oc2cc1/C=N/NC(N)=S,9,6.7*,11,.
CCCN(CCC)C(=O)CC(c1ccccc1)c1ccc(C)cc1O (stereo not drawn),-4,1,0,46
CC(=O)n1c(-c2ccccc2)c(CO)c2ccccc21,5,1,-1,.
CCOc1ccccc1NC(=O)C(=O)/C=C(\O)c1cc(OC)ccc1OC,2,0,0,95*
CCOc1ccc(Nc2nc(Nc3ccc(O)cc3)nc(C)c2[N+](=O)[O-])cc1,-1,0,2,80*
CN1CCN(C2Cc3cc(Cl)ccc3Sc3cc(F)ccc32)CC1 (stereo not drawn),4,1,2,.
CC(C)[C@H](NC(=O)N1CCn2c1nc1ccccc12)C(=O)NC1CCCCC1,-4,1,-1,.
CCOC(=O)Cn1nnnc1CN(CCc1ccccc1)Cc1cc2cc(CC)ccc2[nH]c1=O,0,-1,2,81*
Cc1nn(-c2nc(-c3ccco3)cc(C(F)(F)F)n2)c(C)c1Cl,0,0,-1,88*
O=C(CCl)NCCNC(=O)c1cc(OCC(F)(F)F)ccc1OCC(F)(F)F,-1,0,2,-13
